Experiments:
[1] = biological target: T1, Phospholipase A2 (Apis mellifera, UniProt P00630); test: Inhibition of bee venom phospholipase A2
T1 sequence (P00630 whole entry): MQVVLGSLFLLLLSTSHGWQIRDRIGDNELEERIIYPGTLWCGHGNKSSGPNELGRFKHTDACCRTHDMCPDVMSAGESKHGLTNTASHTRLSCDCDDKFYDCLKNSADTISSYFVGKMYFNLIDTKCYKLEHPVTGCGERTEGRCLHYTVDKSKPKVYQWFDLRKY

[2] = test system: THP-1; test: Cytotoxicity against human THP1 cells assessed as cell viability after 48 hrs by MTT assay; type: functional, cell-based; settings: THP-1, 48 h
Procedure, shortened: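 THP-1 cells cultured in RPMI-1640 containing 2-mercaptoethanol and 10% FBS, humidified 5% CO2, 37 °C. They were seeded at 1 × 10^4 cells per well in 96-well plates and incubated with graded compound concentrations for 48 h. MTT was added for the final 1 h, and formazan was dissolved in DMSO for absorbance reading. IC50 is mean ± SD of three independent experiments.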

[3] = test system: DU-145; test: Cytotoxicity against human DU145 cells assessed as cell viability after 48 hrs by MTT assay; type: functional, cell-based; settings: DU-145, 48 h
Procedure, shortened: (§1)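 DU145 and MCF-7 cells grown in MEM with non-essential amino acids, 1 mM sodium pyruvate, […] bovine insulin and 10% FBS at 37 °C, 5% CO2. Cells were seeded at 1 × 10^4 per well in 96-well plates and treated at varied concentrations for 48 h. MTT reduction was measured over 1 h, with DMSO-solubilized formazan read by absorbance. IC50 is mean ± SD, n = 3 independent experiments.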

[4] = test system: A549; test: Cytotoxicity against human A549 cells assessed as cell viability after 48 hrs by MTT assay; type: functional, cell-based; settings: A549, 48 h
Procedure, shortened: (§2)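 A549 and HeLa cells grown in DMEM with non-essential amino acids and 10% FBS at 37 °C, 5% CO2. Subconfluent cells were trypsinized, plated at 1 × 10^4 cells per well in 96-well plates, and exposed to a range of concentrations for 48 h. MTT was added for 1 h, and formazan was dissolved in DMSO and read by absorbance. IC50 is mean ± SD of three independent experiments.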

[5] = test system: MCF7; test: Cytotoxicity against human MCF7 cells assessed as cell viability after 48 hrs by MTT assay; type: functional, cell-based; settings: MCF7, 48 h; procedure, shortened: as §1
[6] = test system: HeLa; test: Cytotoxicity against human HeLa cells assessed as cell viability after 48 hrs by MTT assay; type: functional, cell-based; procedure, shortened: as §2

SMILES | IC50 [1] | IC50 [2] | IC50 [3] | IC50 [4] | IC50 [5] | IC50 [6]
C=C/C(C)=C\CC/C(C)=C/c1cc(C(=O)O)co1 | 500 µM | 56.6 µM | 60.1 µM | 89.3 µM | 61.9 µM | 81 µM
C=C/C(C)=C/CC/C(C)=C/c1cc(C(=O)O)co1 | – | 39.8 µM | 38.9 µM | 89.7 µM | 74.5 µM | 80.4 µM
C=C/C(C)=C\CC/C(C)=C/c1cc(C(=O)OC)co1 | – | 51.4 µM | 59.3 µM | 89.6 µM | 75.4 µM | 59.4 µM
C=C/C(C)=C/CC/C(C)=C/c1cc(C(=O)OC)co1 | – | 25.8 µM | 25.1 µM | 28.6 µM | 28.9 µM | 35.5 µM
C=C/C(C)=C\CC/C(C)=C/c1cc(C(=O)N2CCN(C)CC2)co1 | – | 20.8 µM | 24.1 µM | 23.6 µM | 27.9 µM | 30.5 µM
C=C/C(C)=C\CC/C(C)=C/c1cc(C(=O)N2CCN(CC)CC2)co1 | – | 26.5 µM | 20.4 µM | 27.9 µM | 30.3 µM | 35.9 µM
C=C/C(C)=C\CC/C(C)=C/c1cc(C(=O)N2CCN(c3ccccc3)CC2)co1 | – | 28.6 µM | 30.3 µM | 28.3 µM | 39.8 µM | 32.1 µM
C=C/C(C)=C\CC/C(C)=C/c1cc(C(=O)N2CCN(Cc3ccccc3)CC2)co1 | – | 50.9 µM | 45.3 µM | 50.7 µM | 53.7 µM | 59.4 µM
C=C/C(C)=C\CC/C(C)=C/c1cc(C(=O)N2CCN(Cc3ccc4c(c3)OCO4)CC2)co1 | – | 15.9 µM | 17.9 µM | 45.5 µM | 50.8 µM | 44.2 µM
C=C/C(C)=C\CC/C(C)=C/c1cc(C(=O)N2CCN(C(c3ccccc3)c3ccccc3)CC2)co1 | – | 17.8 µM | 16.8 µM | 24.6 µM | 26.7 µM | 28.5 µM
C=C/C(C)=C\CC/C(C)=C/c1cc(C(=O)Nc2ccc(C)cc2)co1 | – | 60.4 µM | 56.5 µM | 63.2 µM | 65.3 µM | 59.5 µM
C=C/C(C)=C\CC/C(C)=C/c1cc(C(=O)NCCCNC(=O)c2coc(/C=C(\C)CC/C=C(/C)C=C)c2)co1 | – | 59 µM | 41.3 µM | 69.7 µM | 57.7 µM | 73.4 µM
